Calls of active or inactive are those of the source. The rule behind the calls is not given here.
Key:
[1] = target: Mitogen-activated protein kinase 14 (Homo sapiens) (UniProt Q16539); assay: Inhibition of SAPK2alpha (unknown origin) at 1 micromol/L relative to control; conditions: dose 1.0 µmol/L
Outline: (§1)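 Commercial kinase profiler panel run to the provider's protocol, with the compound tested at 1 µmol/L. Activity is expressed as percent of kinase activity without compound.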

[2] = target: RAC-beta serine/threonine-protein kinase (Homo sapiens) (UniProt P31751); assay: Inhibition of PKBbeta (unknown origin) at 1 micromol/L relative to control; conditions: dose 1.0 µmol/L; outline: as §1
[3] = target: Inhibitor of nuclear factor kappa-B kinase subunit beta (Homo sapiens) (UniProt O14920); assay: Inhibition of IKKbeta (unknown origin) at 1 micromol/L relative to control; conditions: dose 1.0 µmol/L
Outline: (§2)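 Upstate Kinase Profiler panel at 1 μmol/L drug, run per provider; data expressed as percent of kinase activity without drug.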

[4] = target: Glycogen synthase kinase-3 beta (Homo sapiens) (UniProt P49841); assay: Inhibition of GSK3beta phosphorylation at serine 9 residue in human HCT-116 cells at 1 micromol/L by Western blotting analysis; assay type: cell-based; conditions: dose 1.0 µmol/L, time <= 4.0 hrs, TDE = time-dependent effect
Outline: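 Cultured tumor cells treated with 1 μmol/L drug; lysates in cell extraction buffer with protease inhibitors, western blotted with phospho-specific antibodies (pGSK3β Ser9, pAKT Thr308, phospho-ERK) alongside total GSK3β/AKT.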

[5] = Plasma concentration in athymic nude mouse xenografted with human HCT-116 cells at 75 mg/kg, po administered twice daily measured after 30 mins by LC-MS analysis; assay type: ADME, organism-based
Outline: (§3)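 Female athymic nude mice, 6–8 weeks old, received 5 million HCT116 cells s.c. in the flank in 1:1 serum-free medium and matrigel (n = 9 per group). Dosing began at a group mean tumor volume of 100 mm³: 75 mg/kg twice daily by gavage, suspended in 10% acacia in water. Plasma was taken on days 1 and 21 at 0.5–12 h post-dose and measured by LC-MS/MS.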

[6] = system: NCI-H460; assay: Antiproliferative activity against human NCI-H460 cells assessed as reduction in cell growth upto 10 uM measured after 6 days by propidium iodide staining based analysis; assay type: functional; conditions: time 6.0 day
Outline: (§4)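 ATCC-sourced lines grown without antibiotics; 1,000 cells/well in 1% FBS medium, refed ±drug on days 1 and 4 over a 6-day course. On day 7, propidium iodide (10 μg/mL in D-PBS) read after 30 min for nonviable cells, plate frozen at -80°C 2 h, thawed and reread; proliferative index = postfreeze minus prefreeze signal.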

[7] = target: Proto-oncogene tyrosine-protein kinase Src (Homo sapiens) (UniProt P12931); assay: Inhibition of c-SRC (unknown origin) at 1 micromol/L relative to control; conditions: dose 1.0 µmol/L; outline: as §1
[8] = system: MOLT-4; assay: Antiproliferative activity against human MOLT-4 cells assessed as reduction in cell growth upto 10 uM measured after 6 days by propidium iodide staining based analysis; assay type: functional; conditions: time 6.0 day; outline: as §4
[9] = system: BT-549; assay: Antiproliferative activity against human BT-549 cells assessed as reduction in cell growth upto 10 uM measured after 6 days by propidium iodide staining based analysis; assay type: functional; conditions: time 6.0 day; outline: as §4
[10] = system: HCT-116; assay: Antitumor activity against human HCT-116 cells xenografted in athymic nude mouse assessed as reduction in GSK3beta phosphorylation at serine 9 residue at 75 mg/kg, po administered twice daily by Western blotting analysis; assay type: functional, organism-based; conditions: time <= 8.0 hrs, TDE = time-dependent effect
[11] = system: HCT-116; assay: Antitumor activity against human HCT-116 cells xenografted in athymic nude mouse assessed as reduction in GSK3beta phosphorylation at serine 9 residue at 75 mg/kg, po administered twice daily measured after 2 to 4 hrs by ELISA method relative to control; assay type: functional; set-up: scale not given: the % may be the effect or the level left; conditions: time 2-4 hrs
Outline: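 HCT116-bearing nude mice, 75 mg/kg by gavage; tumors and PBMCs harvested 0.5, 2, 4, 8 h post-dose, n = 5 per time point. PBMCs from five mice pooled via CPT tube. Lysates assayed by pGSK3β Ser9 immunometric ELISA (tumor 400–600 μg, PBMC 50–100 μg protein/well); percent of vehicle control, Dunnett/ANOVA.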

[12] = system: Malme-3M; assay: Antiproliferative activity against human Malme-3M cells assessed as reduction in cell growth upto 10 uM measured after 6 days by propidium iodide staining based analysis; assay type: functional; conditions: time 6.0 day; outline: as §4
[13] = target: Protein kinase C eta type (Homo sapiens) (UniProt P24723); assay: Inhibition of PKCeta (unknown origin) at 1 micromol/L relative to control; conditions: dose 1.0 µmol/L; outline: as §1
[14] = Antitumor activity against human HCT116 cells implanted in athymic nude mouse assessed as reduction in GSK3beta phosphorylation at serine 9 residue at 75 mg/kg, po administered twice daily measured after 2 to 4 hrs by ELISA method relative to control; set-up: scale not given: the % may be the effect or the level left; conditions: time 2-4 hrs
[15] = system: ACHN; assay: Antiproliferative activity against human ACHN cells assessed as reduction in cell growth upto 10 uM measured after 6 days by propidium iodide staining based analysis; assay type: functional; conditions: time 6.0 day; outline: as §4
[16] = system: NCI-H23; assay: Antiproliferative activity against human NCI-H23 cells assessed as reduction in cell growth upto 10 uM measured after 6 days by propidium iodide staining based analysis; assay type: functional; conditions: time 6.0 day; outline: as §4
[17] = Plasma concentration in athymic nude mouse xenografted with human HCT-116 cells at 75 mg/kg, po administered twice daily measured after 1 hr by LC-MS analysis; assay type: ADME, organism-based; outline: as §3
[18] = system: 786-0; assay: Antiproliferative activity against human 786-0 cells assessed as reduction in cell growth upto 10 uM measured after 6 days by propidium iodide staining based analysis; assay type: functional; conditions: time 6.0 day; outline: as §4
[19] = target: Protein kinase C iota type (Homo sapiens) (UniProt P41743); assay: Inhibition of PKCIota (unknown origin) at 1 micromol/L relative to control; conditions: dose 1.0 µmol/L
Outline: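 Commercial kinase profiling panel run by the provider's protocol at a single inhibitor concentration of 1 µmol/L. Activity expressed as percent of kinase activity without inhibitor.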

[20] = target: RAC-alpha serine/threonine-protein kinase (Homo sapiens) (UniProt P31749); assay: Inhibition of PKBalpha (unknown origin) at 1 micromol/L relative to control; conditions: dose 1.0 µmol/L; outline: as §1
[21] = target: Platelet-derived growth factor receptor alpha (Homo sapiens) (UniProt P16234); assay: Inhibition of PDGFRalpha (unknown origin) at 1 micromol/L relative to control; conditions: dose 1.0 µmol/L; outline: as §1
[22] = system: HCT-116; assay: Antitumor activity against human HCT-116 cells xenografted in athymic nude mouse assessed as reduction in GSK3beta phosphorylation at serine 9 residue at 75 mg/kg, po administered twice daily measured after 12 hrs by Western blotting analysis; assay type: functional, organism-based
[23] = system: HOP-62; assay: Antiproliferative activity against human HOP-62 cells assessed as reduction in cell growth upto 10 uM measured after 6 days by propidium iodide staining based analysis; assay type: functional; conditions: time 6.0 day; outline: as §4
[24] = target: Fibroblast growth factor receptor 3 (Homo sapiens) (UniProt P22607); assay: Inhibition of FGFR3 (unknown origin) at 1 micromol/L relative to control; conditions: dose 1.0 µmol/L; outline: as §2
[25] = target: Mitogen-activated protein kinase 13 (Homo sapiens) (UniProt O15264); assay: Inhibition of SAPK4 (unknown origin) at 1 micromol/L relative to control; conditions: dose 1.0 µmol/L; outline: as §1
[26] = system: TK-10; assay: Antiproliferative activity against human TK-10 cells assessed as reduction in cell growth upto 10 uM measured after 6 days by propidium iodide staining based analysis; assay type: functional; conditions: time 6.0 day; outline: as §4
[27] = system: U-87 MG; assay: Antiproliferative activity against human U-87 MG cells assessed as reduction in cell growth upto 10 uM measured after 6 days by propidium iodide staining based analysis; assay type: functional; conditions: U-87MG ATCC, time 6.0 day; outline: as §4

Sequence of RAC-alpha serine/threonine-protein kinase (Homo sapiens) (P31749 whole entry): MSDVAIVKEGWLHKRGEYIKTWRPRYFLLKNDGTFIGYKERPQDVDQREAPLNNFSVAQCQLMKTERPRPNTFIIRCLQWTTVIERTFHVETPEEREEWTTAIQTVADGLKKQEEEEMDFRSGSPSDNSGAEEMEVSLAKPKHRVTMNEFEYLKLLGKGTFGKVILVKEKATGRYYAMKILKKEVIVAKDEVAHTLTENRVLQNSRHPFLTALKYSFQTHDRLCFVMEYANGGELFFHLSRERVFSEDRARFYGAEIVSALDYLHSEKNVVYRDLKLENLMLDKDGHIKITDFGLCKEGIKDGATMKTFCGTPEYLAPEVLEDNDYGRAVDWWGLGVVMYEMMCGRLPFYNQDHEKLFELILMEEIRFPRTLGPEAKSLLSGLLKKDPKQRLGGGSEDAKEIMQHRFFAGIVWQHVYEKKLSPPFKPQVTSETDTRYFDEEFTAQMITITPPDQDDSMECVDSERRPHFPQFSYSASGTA
Sequence of Protein kinase C iota type (Homo sapiens) (P41743 whole entry): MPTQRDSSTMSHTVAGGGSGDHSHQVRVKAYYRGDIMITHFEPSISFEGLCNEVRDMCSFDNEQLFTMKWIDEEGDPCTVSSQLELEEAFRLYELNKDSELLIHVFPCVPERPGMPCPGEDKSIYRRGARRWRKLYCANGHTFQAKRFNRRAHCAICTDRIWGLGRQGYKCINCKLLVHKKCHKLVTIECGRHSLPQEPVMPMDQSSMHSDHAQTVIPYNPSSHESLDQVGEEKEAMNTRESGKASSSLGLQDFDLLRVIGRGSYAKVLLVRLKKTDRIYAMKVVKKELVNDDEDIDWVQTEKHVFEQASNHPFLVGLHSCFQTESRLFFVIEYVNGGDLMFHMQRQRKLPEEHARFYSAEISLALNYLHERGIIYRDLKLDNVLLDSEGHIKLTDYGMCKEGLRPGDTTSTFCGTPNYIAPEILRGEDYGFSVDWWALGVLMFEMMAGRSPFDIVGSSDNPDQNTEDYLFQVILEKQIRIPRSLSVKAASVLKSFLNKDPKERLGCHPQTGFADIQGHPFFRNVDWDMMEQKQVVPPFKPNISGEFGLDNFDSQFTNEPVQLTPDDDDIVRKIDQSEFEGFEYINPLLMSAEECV
Sequence of Platelet-derived growth factor receptor alpha (Homo sapiens) (P16234 whole entry): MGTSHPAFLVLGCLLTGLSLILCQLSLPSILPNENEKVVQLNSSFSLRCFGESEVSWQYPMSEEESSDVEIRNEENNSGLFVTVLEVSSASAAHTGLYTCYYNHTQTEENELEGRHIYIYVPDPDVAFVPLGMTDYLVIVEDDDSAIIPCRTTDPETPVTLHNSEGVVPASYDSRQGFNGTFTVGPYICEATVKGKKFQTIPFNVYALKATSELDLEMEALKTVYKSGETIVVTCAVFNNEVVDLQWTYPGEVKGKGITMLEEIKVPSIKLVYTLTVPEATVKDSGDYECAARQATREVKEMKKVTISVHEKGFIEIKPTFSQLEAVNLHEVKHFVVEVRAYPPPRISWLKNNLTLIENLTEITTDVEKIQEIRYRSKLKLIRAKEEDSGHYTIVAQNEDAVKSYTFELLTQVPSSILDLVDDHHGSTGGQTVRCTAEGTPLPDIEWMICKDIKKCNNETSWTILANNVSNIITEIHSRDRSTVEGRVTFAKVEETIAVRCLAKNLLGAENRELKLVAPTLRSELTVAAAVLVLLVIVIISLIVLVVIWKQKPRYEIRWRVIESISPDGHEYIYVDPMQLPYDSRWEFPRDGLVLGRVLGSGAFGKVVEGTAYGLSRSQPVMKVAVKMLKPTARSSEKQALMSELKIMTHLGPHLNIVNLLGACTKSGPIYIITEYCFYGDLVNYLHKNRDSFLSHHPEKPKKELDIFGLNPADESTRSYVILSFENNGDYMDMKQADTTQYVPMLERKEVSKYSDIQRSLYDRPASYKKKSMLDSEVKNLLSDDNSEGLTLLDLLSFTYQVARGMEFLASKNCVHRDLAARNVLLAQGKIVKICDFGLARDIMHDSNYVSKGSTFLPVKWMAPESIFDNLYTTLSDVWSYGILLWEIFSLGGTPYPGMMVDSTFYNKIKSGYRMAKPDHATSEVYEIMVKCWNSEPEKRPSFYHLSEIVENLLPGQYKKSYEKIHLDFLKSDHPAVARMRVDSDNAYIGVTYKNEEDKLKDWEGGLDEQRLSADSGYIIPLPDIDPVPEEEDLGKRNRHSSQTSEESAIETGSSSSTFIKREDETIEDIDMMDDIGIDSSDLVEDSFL
Sequence of Mitogen-activated protein kinase 13 (Homo sapiens) (O15264 whole entry): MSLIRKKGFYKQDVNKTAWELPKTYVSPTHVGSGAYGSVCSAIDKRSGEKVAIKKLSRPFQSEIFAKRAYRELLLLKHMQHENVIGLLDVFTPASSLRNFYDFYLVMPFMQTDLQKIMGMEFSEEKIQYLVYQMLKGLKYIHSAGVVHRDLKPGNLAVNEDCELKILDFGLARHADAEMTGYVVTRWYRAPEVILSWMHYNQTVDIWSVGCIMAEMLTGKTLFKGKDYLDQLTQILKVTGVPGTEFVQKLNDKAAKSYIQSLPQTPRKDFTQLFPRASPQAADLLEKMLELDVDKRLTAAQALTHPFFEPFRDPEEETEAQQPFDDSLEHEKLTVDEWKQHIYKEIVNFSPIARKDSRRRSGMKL
Sequence of Fibroblast growth factor receptor 3 (Homo sapiens) (P22607 23-806 limits assumed): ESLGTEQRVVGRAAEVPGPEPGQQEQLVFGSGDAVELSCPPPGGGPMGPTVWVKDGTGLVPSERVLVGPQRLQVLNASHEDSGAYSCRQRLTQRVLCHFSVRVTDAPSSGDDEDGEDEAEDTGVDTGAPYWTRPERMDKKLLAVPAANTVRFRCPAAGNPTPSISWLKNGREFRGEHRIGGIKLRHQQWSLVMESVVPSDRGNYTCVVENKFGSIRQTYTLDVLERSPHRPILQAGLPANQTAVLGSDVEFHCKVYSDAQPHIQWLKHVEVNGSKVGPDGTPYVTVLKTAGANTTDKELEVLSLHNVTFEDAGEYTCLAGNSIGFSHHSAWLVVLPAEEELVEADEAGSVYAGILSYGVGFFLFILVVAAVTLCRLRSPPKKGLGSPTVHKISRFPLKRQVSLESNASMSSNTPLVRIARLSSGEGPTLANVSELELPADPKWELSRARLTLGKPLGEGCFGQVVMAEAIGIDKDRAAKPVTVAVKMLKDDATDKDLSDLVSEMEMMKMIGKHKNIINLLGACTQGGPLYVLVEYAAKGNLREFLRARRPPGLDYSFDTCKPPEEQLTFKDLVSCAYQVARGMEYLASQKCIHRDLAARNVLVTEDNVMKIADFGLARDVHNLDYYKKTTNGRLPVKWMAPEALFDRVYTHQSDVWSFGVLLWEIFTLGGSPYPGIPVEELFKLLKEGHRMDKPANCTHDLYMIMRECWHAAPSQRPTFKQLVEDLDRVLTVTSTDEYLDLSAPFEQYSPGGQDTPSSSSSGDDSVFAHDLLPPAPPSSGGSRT
Sequence of Proto-oncogene tyrosine-protein kinase Src (Homo sapiens) (P12931 2-536 limits assumed): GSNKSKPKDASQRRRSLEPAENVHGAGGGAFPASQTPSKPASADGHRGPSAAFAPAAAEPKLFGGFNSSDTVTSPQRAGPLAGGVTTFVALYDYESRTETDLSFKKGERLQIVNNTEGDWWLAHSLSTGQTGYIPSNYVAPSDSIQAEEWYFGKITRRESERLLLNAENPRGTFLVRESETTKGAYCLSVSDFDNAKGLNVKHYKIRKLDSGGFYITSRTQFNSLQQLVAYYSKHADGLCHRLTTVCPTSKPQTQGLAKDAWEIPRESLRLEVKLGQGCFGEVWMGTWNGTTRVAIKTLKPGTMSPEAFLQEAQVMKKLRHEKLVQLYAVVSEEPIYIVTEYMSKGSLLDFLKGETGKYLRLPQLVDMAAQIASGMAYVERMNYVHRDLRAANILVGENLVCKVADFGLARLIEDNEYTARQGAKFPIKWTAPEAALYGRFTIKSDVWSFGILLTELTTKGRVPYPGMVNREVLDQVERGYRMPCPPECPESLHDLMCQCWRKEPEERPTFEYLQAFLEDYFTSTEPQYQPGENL
Sequence of Protein kinase C eta type (Homo sapiens) (P24723 whole entry): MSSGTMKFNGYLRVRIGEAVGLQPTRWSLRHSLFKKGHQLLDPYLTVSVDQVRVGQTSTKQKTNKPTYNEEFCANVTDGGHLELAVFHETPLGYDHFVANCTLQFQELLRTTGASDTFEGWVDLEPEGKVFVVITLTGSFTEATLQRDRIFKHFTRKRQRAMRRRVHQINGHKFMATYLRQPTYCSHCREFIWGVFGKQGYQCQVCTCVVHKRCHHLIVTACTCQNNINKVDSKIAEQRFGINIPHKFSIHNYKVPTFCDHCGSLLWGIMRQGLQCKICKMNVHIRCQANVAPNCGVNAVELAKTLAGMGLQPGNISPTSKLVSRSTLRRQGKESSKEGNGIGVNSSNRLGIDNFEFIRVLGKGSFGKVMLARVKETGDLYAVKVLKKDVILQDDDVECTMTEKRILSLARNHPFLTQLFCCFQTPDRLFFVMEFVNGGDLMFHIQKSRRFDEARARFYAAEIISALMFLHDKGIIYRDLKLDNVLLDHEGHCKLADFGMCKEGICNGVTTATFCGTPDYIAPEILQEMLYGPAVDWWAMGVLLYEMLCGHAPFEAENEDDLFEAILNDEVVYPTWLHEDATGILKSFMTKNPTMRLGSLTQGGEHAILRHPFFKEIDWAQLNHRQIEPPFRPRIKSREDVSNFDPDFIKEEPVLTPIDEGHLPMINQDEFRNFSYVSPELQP
Sequence of Glycogen synthase kinase-3 beta (Homo sapiens) (P49841 whole entry, looked up): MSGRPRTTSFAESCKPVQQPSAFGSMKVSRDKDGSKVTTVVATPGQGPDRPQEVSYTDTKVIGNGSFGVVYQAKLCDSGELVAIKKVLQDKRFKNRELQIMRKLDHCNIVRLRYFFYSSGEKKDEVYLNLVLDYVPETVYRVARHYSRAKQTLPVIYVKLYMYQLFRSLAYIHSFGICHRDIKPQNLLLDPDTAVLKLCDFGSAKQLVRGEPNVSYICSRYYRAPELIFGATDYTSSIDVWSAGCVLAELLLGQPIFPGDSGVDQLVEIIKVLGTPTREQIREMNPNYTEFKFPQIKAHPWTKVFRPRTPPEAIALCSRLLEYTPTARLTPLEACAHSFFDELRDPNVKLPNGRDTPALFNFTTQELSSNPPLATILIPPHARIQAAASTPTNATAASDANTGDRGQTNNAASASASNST

## Cl.Cn1cc(C2=C(c3cn(C4CCN(Cc5ccccn5)CC4)c4ccccc34)C(=O)NC2=O)c2ccccc21 [ENZASTAURIN HYDROCHLORIDE]
[1]
  % control activity: 101%
[2]
  % control activity: 100%
[3]
  % control activity: 116%
[4]
  inhibition: Tde
[5]
  concentration at 0.5 h: ~2000 nM
[6]
  Activity: inactive
[7]
  % control activity: 101%
[8]
  Activity: Active
[9]
  Activity: inactive
[10]
  Activity: Tde
[11]
  Activity: >60%
[12]
  Activity: inactive
[13]
  % control activity: 53%
[14]
  Activity: >60%
[15]
  Activity: inactive
[16]
  Activity: inactive
[17]
  concentration at 1 h: 3000 nM
[18]
  Activity: inactive
[19]
  % control activity: 91%
[20]
  % control activity: 75%
[21]
  % control activity: 86%
[22]
  Activity: inactive
[23]
  Activity: inactive
[24]
  % control activity: 82%
[25]
  % control activity: 97%
[26]
  Activity: inactive
[27]
  Activity: Active

Reference: ChEMBL document CHEMBL5715938, “The protein kinase Cbeta-selective inhibitor, Enzastaurin (LY317615.HCl), suppresses signaling through the AKT pathway, induces apoptosis, and suppresses growth of human colon cancer and glioblastoma xenografts” (Cancer Res, 2005)
